The text below walks through data of ChEMBL document CHEMBL4480465, “Anti-inflammatory Mono- and Dimeric Sorbicillinoids from the Marine-Derived Fungus Trichoderma reesei 4670” (J Nat Prod, 2019).

What is called IC50 is the concentration that inhibits the measured activity by half.

One experiment concerns HepG2. Briefly: Cytotoxicity against human HepG2 cells by MTT assay. Format: functional, cell-based. (In general: Tetrazolium assays rely on reduction of a dye to a coloured formazan, in cell work by metabolically active cells.)
For another experiment, the system named is HeLa. In words: Cytotoxicity against human HeLa cells by MTT assay. Format: functional, cell-based.
The test system of the next experiment is MCF7. Briefly: Cytotoxicity against human MCF7 cells by MTT assay. Format: functional, cell-based.
In experiment [1] the test system is RAW264.7. In words: Antiinflammatory activity against mouse RAW264.7 cells assessed as inhibition of LPS-induced nitric oxide production measured after 24 hrs. Type of experiment: functional, cell-based. Conditions: RAW264.7, 24 h. The method in brief: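 RAW264.7 cells seeded at 5 × 10^4 per well and grown 24 h, then given LPS (1 μg/mL) together with graded compound concentrations (DMSO stocks) for 24 h. NO in the medium was read with nitric oxide detection reagents I and II, measuring absorbance at 540 nm. IC50 came from normalized response–variable slope curve fits, mean of n = 3.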

Experiment [2] has as its system RAW264.7. Briefly: Cytotoxicity against mouse RAW264.7 cells by MTT assay. Type of experiment: cell-based.

The source made the active and inactive calls. The calls are words filed in the database; no cut-off is given here.

Turning to `C/C=C/C=C/C(O)=C1\C(=O)C(C)=C(O)[C@@]2(C)O[C@@]3(O)[C@@](C)(O)CC4=C(O[C@H](/C=C/C)CC4=O)[C@@]3(C)[C@@H]12`, the outcome in the experiment with HepG2, with HeLa and in the experiment on MCF7 was inactive. Further, the figures for the IC50 in the experiment on RAW264.7 [1] and in the experiment with RAW264.7 [2] were 32 µM and over 50 µM, respectively.

In the case of `C/C=C/CCCc1cc(C)c(O)cc1O`, the result in the experiment with HepG2, in the experiment with HeLa and in the experiment with MCF7 was inactive. Moreover, the IC50 in the experiment on RAW264.7 [1] was 13 µM; in the experiment on RAW264.7 [2], over 50 µM.

Consider `C/C=C/CCC(=O)C1=C(O)[C@@]2(C)[C@H]3\C(=C(O)/C=C/C=C/CO)C(=O)C(C)=C(O)[C@@]3(C)O[C@@]2(O)[C@@](C)(O)C1`, for which the outcome with HepG2, in the experiment on HeLa and in the experiment on MCF7 was inactive. The IC50 with RAW264.7 [1] is 22 µM; in the experiment with RAW264.7 [2] it was over 50 µM.

On to `Cc1cc2c(c(C)c1O)O[C@H](/C=C/CO)CC2=O`, for which the outcome in the experiment with HepG2, in the experiment with HeLa and in the experiment on MCF7 was inactive. The IC50 with RAW264.7 [1] was 8.5 µM; in the experiment on RAW264.7 [2], over 50 µM.

As to `C/C=C/C=C/C(O)=C1/C(=O)[C@]2(C)C(=O)[C@@](C)(O)[C@H]1[C@@H]1CC(=O)N(C)[C@@H]12`, the outcome in the experiment on HepG2, in the experiment on HeLa and in the experiment on MCF7 was inactive. The half-maximal inhibitory concentration (IC50) in the experiment with RAW264.7 [1] and in the experiment on RAW264.7 [2] was over 50 µM each time.

As to `C/C=C/CCC(=O)c1cc(C)c(O)cc1O` [SOHIRNONE A], the outcome with HepG2, in the experiment on HeLa and with MCF7 was inactive. Moreover, the IC50 is 14 µM in the experiment on RAW264.7 [1] and over 50 µM in the experiment on RAW264.7 [2].

As for `Cc1cc(C(=O)CCC(=O)O)c(O)c(C)c1O`, the result in the experiment with HepG2, in the experiment with HeLa and with MCF7 was inactive. In addition, the half-inhibitory concentration (IC50) in the experiment with RAW264.7 [1] and in the experiment with RAW264.7 [2] was over 50 µM in each case.

Consider `C/C=C/[C@@H](O)CC(=O)c1cc(C)c(O)cc1O`, for which the result with HepG2, in the experiment on HeLa and in the experiment with MCF7 was inactive. Further, the 50% inhibitory concentration (IC50) is 12 µM in the experiment on RAW264.7 [1] and over 50 µM with RAW264.7 [2].

Take `C/C=C/C=C/C(=O)c1c(O)c(C)cc(C)c1O`: the outcome in the experiment on HepG2, in the experiment on HeLa and with MCF7 was inactive. Moreover, the values for the IC50 in the experiment on RAW264.7 [1] and with RAW264.7 [2] were 3.3 µM and over 50 µM, respectively.

As to `COc1ccc2c(c1)c(CC(=O)O)c(C)n2C(=O)c1ccc(Cl)cc1` [INDOMETHACIN], the results for the half-maximal inhibitory concentration (IC50) with RAW264.7 [1] and in the experiment with RAW264.7 [2] were 41 µM and over 50 µM, respectively.

As for `C/C=C/C=C/C(O)=C1\C[C@](C)(O)[C@]2(O)O[C@]3(C)C(O)=C(C)C(=O)/C(=C(O)/C=C/C=C/CO)[C@@H]3[C@]2(C)C1=O`, the outcome in the experiment with HepG2, in the experiment on HeLa and in the experiment on MCF7 was inactive. The IC50 in the experiment with RAW264.7 [1] was 6.1 µM; with RAW264.7 [2], over 50 µM.

Consider `Cc1cc2c(c(C)c1O)O[C@H](CCCO)CC2=O`, for which the outcome with HepG2, in the experiment with HeLa and in the experiment with MCF7 was inactive. Besides, the 50% inhibitory concentration (IC50) in the experiment with RAW264.7 [1] was 38 µM; in the experiment on RAW264.7 [2], over 50 µM.

Take `Cc1cc(C(=O)CC/C=C/CO)c(O)cc1O`: the result with HepG2, in the experiment with HeLa and with MCF7 was inactive. Also, the IC50 with RAW264.7 [1] is 0.94 µM; with RAW264.7 [2] it was over 50 µM.

On to `Cc1c(O)ccc(C(=O)C[C@@H]2CC[C@H]([C@H](C)O)O2)c1O`, for which the result with HepG2, in the experiment on HeLa and in the experiment with MCF7 was inactive. Besides, the IC50 with RAW264.7 [1] and in the experiment on RAW264.7 [2] was over 50 µM each time.

In the case of `C/C=C/C=C/C(O)=C1/C(=O)C(C)=C(O)[C@@]2(C)O[C@@]3(O)[C@@](C)(O)CC(C(=O)CC/C=C/C)=C(O)[C@@]3(C)[C@@H]12`, the outcome in the experiment on HepG2, with HeLa and in the experiment on MCF7 was inactive. Also, the figures for the 50% inhibitory concentration (IC50) in the experiment with RAW264.7 [1] and with RAW264.7 [2] were 5.9 µM and over 50 µM, respectively.

Consider `Cc1cc(C(=O)CCC(=O)O)c(O)cc1O`, for which the result in the experiment on HepG2, in the experiment on HeLa and in the experiment on MCF7 was inactive. Further, the half-inhibitory concentration (IC50) in the experiment on RAW264.7 [1] and in the experiment with RAW264.7 [2] was over 50 µM each time.

For the compound `C/C=C/C=C/C(O)=C1\C(=O)C(C)=C(O)[C@@]2(C)O[C@@]3(O)[C@@](C)(O)CC4=C(O[C@@H](/C=C/C)CC4=O)[C@@]3(C)[C@@H]12`, the outcome in the experiment on HepG2, with HeLa and with MCF7 was inactive. For the same compound, the IC50 in the experiment on RAW264.7 [1] is 22 µM; with RAW264.7 [2] it was over 50 µM.

For the compound `CC1=C(O)[C@@]2(C)O[C@@]3(O)[C@@](C)(O)C\C(=C(O)/C=C/C=C/CO)C(=O)[C@@]3(C)[C@H]2\C(=C(O)/C=C/C=C/CO)C1=O`, the result in the experiment on HepG2, in the experiment on HeLa and in the experiment with MCF7 was inactive. The IC50 in the experiment on RAW264.7 [1] and with RAW264.7 [2] was over 50 µM throughout.

Take `CC1=C(O)[C@@]2(C)O[C@@]3(O)[C@@](C)(O)CC(C(=O)CC/C=C/CO)=C(O)[C@@]3(C)[C@H]2\C(=C(O)/C=C/C=C/CO)C1=O`: the outcome with HepG2, with HeLa and with MCF7 was inactive. Also, the results for the concentration for half-maximal inhibition (IC50) with RAW264.7 [1] and with RAW264.7 [2] were 24 µM and over 50 µM, respectively.

Regarding `Cc1cc(C(=O)CCCCCO)c(O)cc1O`, the outcome with HepG2, in the experiment on HeLa and with MCF7 was inactive. In addition, the IC50 in the experiment with RAW264.7 [1] and in the experiment on RAW264.7 [2] was over 50 µM each time.

In the case of `Cc1c(O)c(O)cc(C(=O)CC/C=C/CO)c1O`, the outcome in the experiment on HepG2, in the experiment on HeLa and in the experiment with MCF7 was inactive. Also, the half-inhibitory concentration (IC50) with RAW264.7 [1] is 6.1 µM; in the experiment with RAW264.7 [2], over 50 µM.

As to `Cc1cc(C(=O)/C=C/C=C/CO)c(O)c(C)c1O`, the result in the experiment with HepG2, with HeLa and with MCF7 was inactive. In addition, the IC50 in the experiment with RAW264.7 [1] was 6.8 µM; in the experiment on RAW264.7 [2], over 50 µM.

Regarding `Cc1cc(C(=O)CC/C=C/CO)c(O)c(C)c1O`, the result in the experiment on HepG2, with HeLa and with MCF7 was inactive. Besides, the values for the IC50 in the experiment with RAW264.7 [1] and in the experiment on RAW264.7 [2] were 2.9 µM and over 50 µM, respectively.

In the case of `C/C=C/C=C/C(O)=C1\C[C@](C)(O)[C@]2(O)O[C@]3(C)C(O)=C(C)C(=O)/C(=C(O)/C=C/C=C/C)[C@@H]3[C@]2(C)C1=O`, the outcome in the experiment on HepG2, in the experiment with HeLa and with MCF7 was inactive. The results for the half-inhibitory concentration (IC50) in the experiment with RAW264.7 [1] and with RAW264.7 [2] were 9.9 µM and over 50 µM, respectively.

Regarding `Cc1cc(C(=O)CC/C=C/C(=O)O)c(O)cc1O`, the result in the experiment with HepG2, in the experiment with HeLa and with MCF7 was inactive. The IC50 in the experiment on RAW264.7 [1] and in the experiment with RAW264.7 [2] was over 50 µM throughout.
